The species entered for data set [1] is Homo sapiens. In words: Inhibition of dipeptidylpeptidase 4.
Data set [2] is filed under the species Homo sapiens. Description: Inhibition of maltase.
The next data set concerns HEK293. Description: Cytotoxicity against HEK293 cells at 100 uM. Conditions: human, hek293, 100 µM. It counts as cell-based.
The nature of data set [3]: Inhibition of alpha glucosidase. Also on record: species or system Homo sapiens. A digest of the protocol: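 The enzyme (25 mU/mL) was preincubated with a range of compound concentrations in 10 mM phosphate buffer, pH 7.2, at 37 °C for 10 min. p-Nitrophenyl-alpha-D-glucopyranoside was then added to 0.16 mM final and incubated 30 min at 37 °C. The reaction was basified with 0.5 M Na2CO3 and released p-nitrophenol read at 400 nm. IC50 values were derived.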

The target in data set [4] is T1, Oxysterols receptor LXR-alpha (Homo sapiens) (UniProt Q13133).
T1 sequence (whole entry): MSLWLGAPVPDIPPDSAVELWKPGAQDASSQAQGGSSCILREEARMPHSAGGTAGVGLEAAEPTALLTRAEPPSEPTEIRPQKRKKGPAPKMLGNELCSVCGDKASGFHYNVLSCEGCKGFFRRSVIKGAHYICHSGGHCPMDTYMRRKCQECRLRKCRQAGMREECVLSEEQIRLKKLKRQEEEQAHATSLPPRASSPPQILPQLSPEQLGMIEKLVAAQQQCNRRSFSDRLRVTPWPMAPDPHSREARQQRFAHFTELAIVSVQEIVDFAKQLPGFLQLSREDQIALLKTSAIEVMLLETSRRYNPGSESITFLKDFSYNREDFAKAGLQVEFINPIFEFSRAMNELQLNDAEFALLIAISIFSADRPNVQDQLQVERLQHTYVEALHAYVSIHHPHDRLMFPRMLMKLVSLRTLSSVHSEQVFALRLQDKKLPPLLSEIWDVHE
In words: Antagonist activity at human recombinant LXRalpha expressed in HEK293 cells assessed as inhibition of T0901317-induced transcriptional activation at 100 uM by luciferase assay. It counts as functional, cell-based. An outline of the steps:
(§1)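 GAL4 DNA-binding domain fused to human LXR (alpha or beta) as receptor plasmid, TK-MH100x4-LUC reporter, and CMX beta-galactosidase for normalization. HEK293 cells in DMEM with 5% FBS, 37 °C, 5% CO2. Transfected by calcium phosphate coprecipitation. Compounds added 8 h post-transfection together with 0.1 µM T0901317, whose response alone was set as 100%. Luciferase read on a luminometer. Three repeats, normalized averages.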

Data set [5] addresses T2, Oxysterols receptor LXR-beta (Homo sapiens) (UniProt P55055).
T2 sequence (whole entry): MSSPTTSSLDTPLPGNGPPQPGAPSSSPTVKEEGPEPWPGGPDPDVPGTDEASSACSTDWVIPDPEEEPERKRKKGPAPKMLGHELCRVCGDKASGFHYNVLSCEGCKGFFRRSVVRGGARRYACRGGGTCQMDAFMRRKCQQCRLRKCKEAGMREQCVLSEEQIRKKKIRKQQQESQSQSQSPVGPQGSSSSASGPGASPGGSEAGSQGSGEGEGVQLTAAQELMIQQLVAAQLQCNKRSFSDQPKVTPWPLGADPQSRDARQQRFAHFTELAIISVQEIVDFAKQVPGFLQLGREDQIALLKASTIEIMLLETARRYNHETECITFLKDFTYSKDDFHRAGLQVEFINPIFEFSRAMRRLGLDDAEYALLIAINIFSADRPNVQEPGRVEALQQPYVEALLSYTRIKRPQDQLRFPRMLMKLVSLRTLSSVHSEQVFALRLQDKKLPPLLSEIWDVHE
In words: Antagonist activity at human recombinant LXRbeta expressed in HEK293 cells assessed as inhibition of T0901317-induced transcriptional activation at 100 uM by luciferase assay. Format: functional, cell-based. An outline of the steps: as §1

For data set [6], the target named is T3, Oxysterols receptor LXR-beta (Homo sapiens, UniProt P55055).
T3 sequence (P55055 whole entry): T2 sequence (whole entry)
Description: Antagonist activity at human recombinant LXRbeta expressed in HEK293 cells assessed as inhibition of T0901317-induced transcriptional activation by luciferase assay. It counts as functional, cell-based.

In data set [7] the target is T4, Oxysterols receptor LXR-alpha (Homo sapiens, UniProt Q13133).
T4 sequence (Q13133 whole entry): T1 sequence (whole entry)
In words: Antagonist activity at human recombinant LXRalpha expressed in HEK293 cells assessed as inhibition of T0901317-induced transcriptional activation by luciferase assay. It counts as functional, cell-based.

Activity calls are given as the source filed them. The rule behind the calls is not given here.

Take `O=C1c2ccccc2C(=O)N1c1ccccc1CCc1ccccc1`: the outcome in the data set filed under Homo sapiens [1] and in the data set listed under Homo sapiens [2] was inactive. In the data set on HEK293, this compound registered an Activity of 48%. Also, the half-maximal inhibitory concentration (IC50) in data set [3] amounted to 16.2 µM.
With `O=C1c2c(Cl)c(Cl)c(Cl)c(Cl)c2C(=O)N1CCCc1ccccc1`, the inhibition in data set [4] came to 59%; in data set [5], 52%. In data set [3], this compound showed a concentration for half-maximal inhibition (IC50) of 4.5 µM.
Consider `CC(C)c1cccc(C(C)C)c1N1C(=O)c2c(Cl)c(Cl)c(Cl)c(Cl)c2C1=O`, for which the inhibition in data set [4] worked out at 61%; in data set [5], 49%. The IC50 in data set [3] was 2.4 µM.
`CC(C)c1cccc(C(C)C)c1N1C(=O)c2ccccc2C1=S`: the inhibition in data set [4] amounted to 94%; in data set [5], 92%. Also, the result in the data set listed under Homo sapiens [1] and in the data set listed under Homo sapiens [2] was Active. Also, the Activity in the data set on HEK293 came out at 73%. In addition, the IC50 in data set [3] stood at 8 µM.
As to `O=C1c2c(Cl)c(Cl)c(Cl)c(Cl)c2C(=O)N1Cc1ccccc1`, the inhibition was 60% in data set [4] and 51% in data set [5]. In data set [3], this compound gave a concentration for half-maximal inhibition (IC50) of 10.9 µM.
With `O=C1c2ccc(Cl)cc2C(=O)N1CCCCc1ccccc1`, the inhibition in data set [4] came to 66%; in data set [5], 45%.
For `CCCCCCc1ccccc1N1C(=O)c2ccccc2C1=O`, the outcome in the data set filed under Homo sapiens [1] and in the data set listed under Homo sapiens [2] was inactive. In addition, the half-inhibitory concentration (IC50) was found to be 65 µM in data set [6], 24.7 µM in data set [3] and 13 µM in data set [7]. This compound displayed an Activity in the data set with HEK293 of 57%.
In the case of `O=C1c2c(Cl)c(Cl)c(Cl)c(Cl)c2C(=O)N1CCCCCCCCCCc1ccccc1`, the outcome in data set [4] and in data set [5] was inactive. In data set [3], this compound yielded a 50% inhibitory concentration (IC50) of 6.8 µM.
Consider `O=C1c2c(Cl)c(Cl)c(Cl)c(Cl)c2C(=O)N1CCc1ccccc1`, for which the inhibition in data set [4] and in data set [5] was 38% throughout. 6 µM corresponded to half-maximal inhibition in data set [3] (IC50).
For the compound `O=C1c2cc(Cl)c(Cl)cc2C(=O)N1CCCCc1ccccc1`, the figures for the inhibition in data set [4] and in data set [5] were 50% and 35%, respectively.
In the case of `O=C1c2c(Cl)c(Cl)c(Cl)c(Cl)c2C(=O)N1CCCCc1ccccc1`, the inhibition stood at 53% in data set [4] and 49% in data set [5]. This compound also came in with a 50% inhibitory concentration (IC50) in data set [3] of 2 µM.
For the compound `O=C1c2c(Cl)c(Cl)c(Cl)c(Cl)c2C(=O)N1c1ccccc1`, the result in data set [4] and in data set [5] was inactive. In data set [3], 2.6 µM corresponded to half-maximal inhibition (IC50).
In the case of `O=C1c2c(Cl)c(Cl)c(Cl)c(Cl)c2C(=O)N1CCCCCc1ccccc1`, the inhibition in data set [4] is 42%; in data set [5], 3%. In data set [3], this compound yielded an IC50 of 3.5 µM.

Broadly, the IC50 is the midpoint of a concentration-inhibition curve. One may read the inhibition as the relative decrease from the control value, in per cent.

Values taken from ChEMBL document CHEMBL1139976, “Liver X receptor antagonists with a phthalimide skeleton derived from thalidomide-related glucosidase inhibitors” (Bioorg Med Chem Lett, 2007).
